ChEMBL document CHEMBL1151475, “Thiopurine drugs azathioprine and 6-mercaptopurine inhibit Mycobacterium paratuberculosis growth in vitro” (2008)

What was measured:
[1] = test system: Mycobacterium avium subsp. paratuberculosis; assay: Antituberculosis activity against Mycobacterium paratuberculosis JTC303 isolated from bovine assessed as minimum drug level required for inhibition by MGIT 960 susceptibility test; type: functional
Method in brief: (§1)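 10^5 to 10^6 CFU from single-cell suspensions inoculated in duplicate into MGIT ParaTB medium with supplement and egg yolk. Drugs were at final 0.5–64.0 μg/ml, with 128.0 μg/ml added for some strains. Tubes were incubated at 37°C in MGIT 960. Inhibition is the lowest concentration giving a time to detection longer than a drug-free 1:100 inoculum control. Killing is no positive signal through 56 days.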

[2] = test system: Mycobacterium avium subsp. paratuberculosis; assay: Antituberculosis activity against Mycobacterium paratuberculosis JTC303 isolated from bovine assessed as minimum drug level required for killing after 56 days by MGIT 960 susceptibility test; type: functional; method in brief: as §1
[3] = test system: Mycobacterium avium subsp. paratuberculosis; assay: Antituberculosis activity against Mycobacterium paratuberculosis UCF-4 isolated from Crohn's disease patient assessed as minimum drug level required for inhibition by MGIT 960 susceptibility test; type: functional; method in brief: as §1
[4] = test system: Mycobacterium avium subsp. paratuberculosis; assay: Antituberculosis activity against Mycobacterium paratuberculosis UCF-4 isolated from Crohn's disease patient assessed as minimum drug level required for killing after 56 days by MGIT 960 susceptibility test; type: functional; method in brief: as §1
[5] = test system: Mycobacterium avium subsp. paratuberculosis; assay: Antituberculosis activity against Mycobacterium paratuberculosis UCF-5 isolated from Crohn's disease patient assessed as minimum drug level required for inhibition by MGIT 960 susceptibility test; type: functional; method in brief: as §1
[6] = test system: Mycobacterium avium subsp. paratuberculosis; assay: Antituberculosis activity against Mycobacterium paratuberculosis UCF-5 isolated from Crohn's disease patient assessed as minimum drug level required for killing after 56 days by MGIT 960 susceptibility test; type: functional; method in brief: as §1
[7] = test system: Mycobacterium avium subsp. paratuberculosis; assay: Antituberculosis activity against Mycobacterium paratuberculosis UCF-7 isolated from Crohn's disease patient assessed as minimum drug level required for inhibition by MGIT 960 susceptibility test; type: functional; method in brief: as §1
[8] = test system: Mycobacterium avium subsp. paratuberculosis; assay: Antituberculosis activity against Mycobacterium paratuberculosis UCF-7 isolated from Crohn's disease patient assessed as minimum drug level required for killing after 56 days by MGIT 960 susceptibility test; type: functional; method in brief: as §1
[9] = test system: Mycobacterium avium subsp. paratuberculosis; assay: Antituberculosis activity against Mycobacterium paratuberculosis B213 isolated from bovine assessed as minimum drug level required for inhibition by MGIT 960 susceptibility test; type: functional; method in brief: as §1
[10] = test system: Mycobacterium avium subsp. paratuberculosis; assay: Antituberculosis activity against Mycobacterium paratuberculosis B213 isolated from bovine assessed as minimum drug level required for killing after 56 days by MGIT 960 susceptibility test; type: functional; method in brief: as §1
[11] = test system: Mycobacterium avium subsp. paratuberculosis; assay: Antituberculosis activity against Mycobacterium paratuberculosis B236 isolated from bovine assessed as minimum drug level required for inhibition by MGIT 960 susceptibility test; type: functional; method in brief: as §1
[12] = test system: Mycobacterium avium subsp. paratuberculosis; assay: Antituberculosis activity against Mycobacterium paratuberculosis B236 isolated from bovine assessed as minimum drug level required for killing after 56 days by MGIT 960 susceptibility test; type: functional; method in brief: as §1
[13] = test system: Mycobacterium avium subsp. paratuberculosis; assay: Antituberculosis activity against Mycobacterium paratuberculosis B238 isolated from bovine assessed as minimum drug level required for inhibition by MGIT 960 susceptibility test; type: functional; method in brief: as §1
[14] = test system: Mycobacterium avium subsp. paratuberculosis; assay: Antituberculosis activity against Mycobacterium paratuberculosis B238 isolated from bovine assessed as minimum drug level required for killing after 56 days by MGIT 960 susceptibility test; type: functional; method in brief: as §1
Mycobacterium avium [15] = assay: Antituberculosis activity against Mycobacterium avium ATCC 35712 isolated from chicken assessed as minimum drug level required for inhibition by MGIT 960 susceptibility test; type: functional; method in brief: as §1
[16] = test system: Mycobacterium avium subsp. paratuberculosis; assay: Antituberculosis activity against Mycobacterium paratuberculosis UCF-8 isolated from Crohn's disease patient assessed as minimum drug level required for inhibition by MGIT 960 susceptibility test; type: functional; method in brief: as §1
[17] = test system: Mycobacterium avium subsp. paratuberculosis; assay: Antituberculosis activity against Mycobacterium paratuberculosis B244 isolated from bovine assessed as minimum drug level required for inhibition by MGIT 960 susceptibility test; type: functional; method in brief: as §1
[18] = test system: Mycobacterium avium subsp. paratuberculosis; assay: Antituberculosis activity against Mycobacterium paratuberculosis B244 isolated from bovine assessed as minimum drug level required for killing after 56 days by MGIT 960 susceptibility test; type: functional; method in brief: as §1
[19] = test system: Mycobacterium avium subsp. paratuberculosis; assay: Antituberculosis activity against Mycobacterium paratuberculosis ATCC 19698 isolated from bovine assessed as lowest drug level required for killing by MGIT 960 susceptibility test; type: functional
Method in brief: (§2)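 M. paratuberculosis ATCC 19698 at 10^6 CFU per MGIT ParaTB tube in duplicate, drugs at final 1.0–64.0 μg/ml, 37°C in MGIT 960. Inhibition is the lowest concentration whose time to detection exceeds the 1:100 diluted-inoculum solvent control. No detectable growth means the tube never signals positive through 56 days.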

Mycobacterium avium [20] = assay: Antituberculosis activity against Mycobacterium avium ATCC 25291 isolated from chicken assessed as minimum drug level required for inhibition by MGIT 960 susceptibility test; type: functional; method in brief: as §1
Mycobacterium avium [21] = assay: Antituberculosis activity against Mycobacterium avium ATCC 25291 isolated from chicken assessed as minimum drug level required for killing within 15 days by MGIT 960 susceptibility test; type: functional
Mycobacterium avium [22] = assay: Antituberculosis activity against Mycobacterium avium 104 isolated from AIDS patient assessed as minimum drug level required for inhibition by MGIT 960 susceptibility test; type: functional; method in brief: as §1
Mycobacterium avium [23] = assay: Antituberculosis activity against Mycobacterium avium 104 isolated from AIDS patient assessed as minimum drug level required for killing within 15 days by MGIT 960 susceptibility test; type: functional
Mycobacterium avium [24] = assay: Antituberculosis activity against Mycobacterium avium JTC48627 isolated from bison fecal sample assessed as minimum drug level required for inhibition by MGIT 960 susceptibility test; type: functional, Feces; method in brief: as §1
Mycobacterium avium [25] = assay: Antituberculosis activity against Mycobacterium avium JTC48627 isolated from bison fecal sample assessed as minimum drug level required for killing within 15 days by MGIT 960 susceptibility test; type: functional, Feces
Mycobacterium avium [26] = assay: Antituberculosis activity against Mycobacterium avium JTC981 isolated from bongo fecal sample assessed as minimum drug level required for inhibition by MGIT 960 susceptibility test; type: functional, Feces; method in brief: as §1
Mycobacterium avium [27] = assay: Antituberculosis activity against Mycobacterium avium JTC981 isolated from bongo fecal sample assessed as minimum drug level required for killing within 15 days by MGIT 960 susceptibility test; type: functional, Feces
Mycobacterium avium [28] = assay: Antituberculosis activity against Mycobacterium avium EPA3 isolated from water assessed as minimum drug level required for killing within 15 days by MGIT 960 susceptibility test; type: functional
Mycobacterium avium [29] = assay: Antituberculosis activity against Mycobacterium avium WSLH1544 isolated from water assessed as minimum drug level required for killing within 15 days by MGIT 960 susceptibility test; type: functional
Mycolicibacterium phlei [30] = assay: Antituberculosis activity against Mycobacterium phlei ATCC 11758 assessed as minimum drug level required for inhibition by MGIT 960 susceptibility test; type: functional
Method in brief: (§3)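 MGIT ParaTB tubes were supplemented with egg yolk and inoculated in duplicate with 10^5 to 10^6 CFU from single-cell suspensions. Thiopurines were dissolved in 0.05 M NaOH in 10 mM PBS and tested at final 0.5 to 64.0 μg/ml, with 128.0 μg/ml added for some strains. Tubes ran at 37°C in the MGIT 960. The value is the lowest concentration giving a time-to-detection longer than a drug-free 1:100 inoculum control.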

Mycolicibacterium phlei [31] = assay: Antituberculosis activity against Mycobacterium phlei ATCC 11758 assessed as minimum drug level required for killing after 56 days by MGIT 960 susceptibility test; type: functional
Method in brief: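 Duplicate MGIT ParaTB tubes with egg yolk and supplement received 10^5 to 10^6 CFU and thiopurine (in 0.05 M NaOH/10 mM PBS) at final 0.5 to 64.0 μg/ml, plus 128.0 μg/ml for some strains. Tubes were incubated at 37°C in the MGIT 960. The value is the minimum concentration whose tubes never signalled positive by 56 days.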

[32] = test system: Mycolicibacterium smegmatis; assay: Antituberculosis activity against Mycobacterium smegmatis ATCC 14468 assessed as minimum drug level required for inhibition by MGIT 960 susceptibility test; type: functional; method in brief: as §3
[33] = test system: Mycolicibacterium smegmatis; assay: Antituberculosis activity against Mycobacterium smegmatis ATCC 14468 assessed as minimum drug level required for killing after 56 days by MGIT 960 susceptibility test; type: functional; method in brief: as §1
Escherichia coli [34] = assay: Antituberculosis activity against Escherichia coli ATCC 25922 clinical isolate assessed as minimum drug level required for inhibition by MGIT 960 susceptibility test; type: functional
Escherichia coli [35] = assay: Antituberculosis activity against Escherichia coli ATCC 25922 clinical isolate assessed as minimum drug level required for killing after 56 days by MGIT 960 susceptibility test; type: functional
Enterococcus faecalis [36] = assay: Antituberculosis activity against Enterococcus faecalis ATCC 29212 isolated from human urine assessed as minimum drug level required for inhibition by MGIT 960 susceptibility test; type: functional
Enterococcus faecalis [37] = assay: Antituberculosis activity against Enterococcus faecalis ATCC 29212 isolated from human urine assessed as minimum drug level required for killing after 56 days by MGIT 960 susceptibility test; type: functional
[38] = test system: Mycobacterium avium subsp. paratuberculosis; assay: Antituberculosis activity against Mycobacterium paratuberculosis ATCC 19698 isolated from bovine assessed as lowest drug level producing inhibition at 10^6 CFU of inoculum by MGIT 960 susceptibility test; type: functional; method in brief: as §2
[39] = test system: Mycobacterium avium subsp. paratuberculosis; assay: Antituberculosis activity against Mycobacterium paratuberculosis ATCC 19698 isolated from bovine assessed as lowest drug level producing inhibition at 10^6 CFU of inoculum by agar counting method; type: functional
Method in brief: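 ATCC 19698 at 10^6 CFU was exposed to drug (1.0–64.0 μg/ml) in MGIT ParaTB medium at 37°C. Aliquots taken at 3 and 5 days were centrifuged, resuspended in PBS and declumped with glass beads. Serial dilutions were plated in quadruplicate on 7H10/OADC/mycobactin J and counted after 8 weeks. Inhibition is the lowest concentration giving a 2 log10 (99%) CFU reduction.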

[40] = test system: Mycobacterium avium subsp. paratuberculosis; assay: Antituberculosis activity against Mycobacterium paratuberculosis ATCC 19698 isolated from bovine assessed as minimum drug level resulting in no detectable growth at 10^6 CFU of inoculum after 56 days by MGIT 960 susceptibility test; type: functional; method in brief: as §2
Mycobacterium avium [41] = assay: Antituberculosis activity against Mycobacterium avium ATCC 35712 isolated from chicken assessed as minimum drug level required for killing after 56 days by MGIT 960 susceptibility test; type: functional; method in brief: as §1

Measured: Activity

Cn1cnc([N+](=O)[O-])c1Sc1ncnc2[nH]cnc12 [AZATHIOPRINE]
8 µg/mL: [9] | [11] | [17]
>128 µg/mL: [32] | [33] | Escherichia coli [34] | Escherichia coli [35] | Enterococcus faecalis [36] | Enterococcus faecalis [37]
1 µg/mL: [7]
2 µg/mL: [1] | [5] | [16] | Mycolicibacterium phlei [30]
>32 µg/mL: [2] | [4] | [6] | [10] | [12] | [14] | [18]
16 µg/mL: [8] | [13] | [19]
64 µg/mL: Mycobacterium avium [24]
4 µg/mL: [3]
32 µg/mL: Mycolicibacterium phlei [31]
>64 µg/mL: Mycobacterium avium [15] | Mycobacterium avium [20] | Mycobacterium avium [21] | Mycobacterium avium [22] | Mycobacterium avium [23] | Mycobacterium avium [25] | Mycobacterium avium [26] | Mycobacterium avium [27] | Mycobacterium avium [28] | Mycobacterium avium [29]

CC[C@H]1OC(=O)[C@H](C)[C@@H](O[C@H]2C[C@@](C)(OC)[C@@H](O)[C@H](C)O2)[C@H](C)[C@@H](O[C@@H]2O[C@H](C)C[C@H](N(C)C)[C@H]2O)[C@](C)(O)C[C@@H](C)CN(C)[C@H](C)[C@@H](O)[C@]1(C)O [AZITHROMYCIN]
0.5 µg/mL: [5] | [7] | [11]
>0.5 µg/mL: [13]
1 µg/mL: [1] | [3] | [8] | [9] | [14] | Mycobacterium avium [15]
16 µg/mL: [40] | Mycobacterium avium [41]
4 µg/mL: [38] | [39] | [2] | [12]
2 µg/mL: [4] | [6] | [10]
